Screening data (PubChem)
SR-BI DiI inh – inhibitors of mouse SR-BI mediated HDL lipid uptake; Q61009; ldlA[mSR-BI] CHO cells, DiI-HDL uptake fluorescence, 3 h; inhibition, % at 12.5 µM; 0.96% of 320,000 active; AID 488896;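 active means mean replicate inhibition of at least 70% and a set share of replicates each scoring 70 or more; inconclusive means meets just one of the two criteria; inactive means fails both criteria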;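 further: 0% = median of neutral control wells and 100% = median of positive control wells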
Target sequence (Q61009 whole entry, looked up): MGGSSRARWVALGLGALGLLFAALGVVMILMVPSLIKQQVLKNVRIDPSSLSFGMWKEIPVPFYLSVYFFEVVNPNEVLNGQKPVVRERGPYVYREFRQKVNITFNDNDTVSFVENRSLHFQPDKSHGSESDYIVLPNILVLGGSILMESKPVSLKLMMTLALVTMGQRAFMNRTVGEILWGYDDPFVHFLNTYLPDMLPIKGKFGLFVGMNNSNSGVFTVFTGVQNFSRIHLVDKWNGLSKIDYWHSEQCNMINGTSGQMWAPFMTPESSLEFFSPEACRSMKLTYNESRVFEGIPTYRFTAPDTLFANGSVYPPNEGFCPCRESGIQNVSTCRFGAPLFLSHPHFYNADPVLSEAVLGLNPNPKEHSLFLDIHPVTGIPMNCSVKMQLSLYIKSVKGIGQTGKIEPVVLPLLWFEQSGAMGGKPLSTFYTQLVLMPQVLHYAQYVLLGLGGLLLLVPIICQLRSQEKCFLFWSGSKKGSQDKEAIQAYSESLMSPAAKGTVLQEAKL
dFosB act – activators of mouse delta FosB homodimer. AID 493131. 0.99% of 340,000 active. P13346. activation, % at 25 µM. purified delta FosB, TAMRA-CDK5 oligo fluorescence polarization; percent of positive-control signal above neutral wells;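 active means mean activation above about 17%, with every replicate also reaching it, limit read from the data, passing the limit was not always enough; inconclusive means only one of the two conditions met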
CDK5 inh – blocks human CDK5/p35 kinase activity; 0.01% of 330,000 active; Recombinant CDK5/p35, ADP-Glo luminescence, 60 min; AID 488839; inhibition, % at 10 µM;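 active means highest replicate inhibition of at least 50% and at least 75% of replicates reaching 50%; inconclusive means only one of the two criteria met; inactive means both criteria failed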;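 further: plate controls were DMSO neutral control for no effect and GW8510 at 10 µM for full effect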
DYRK1A inh – blocks rat Dyrk1A kinase activity; Q63470; ADP-Glo luminescence, NFATc1 peptide; inhibition, % at 12.5 µM; 0.43% of 310,000 active;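 further: plate controls were vehicle with enzyme for no effect and no enzyme for full effect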
NSD2 HMT inh – inhibitors of human histone methyltransferase NSD2. O96028. 0.54% of 310,000 active. inhibition, % at 12.5 µM. NSD2 peptide methylation, AlphaScreen, 120 min
SR-BI uptake up – enhances SR-BI lipid uptake from DiI-HDL; activation, % at 12.5 µM; AID 504775; 0.096% of 320,000 active; CHO ldlA[mSR-BI] cells, DiI-HDL uptake fluorescence, 3 h; 100 = double the neutral-control signal;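 active means mean replicate activation of at least 60% and every replicate at or above 60%; inconclusive means mean or all-replicate condition met, but not both; inactive means mean below 60% and not all replicates reaching 60%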;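 further: 0% = median plate neutral-control signal and 100% = twice that signal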
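system = CHO ldlA[mSR-BI] cells, LDL receptor-null, SR-BI overexpressing | medium = Ham's F12 with 0.5% BSA, HEPES 25 mM, pH 7.4 | probe or stimulus = DiI-HDL 10 µg/mL | compound dosing = single-point compound dose | incubation = compound exposure 3 h, 37 °C | technique = DiI fluorescence, bottom read | read-out = cell-associated DiI fluorescence as measure of HDL uptake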
An asterisk follows results filed as active; ? = inconclusive; · = no result shown. Compounds with a hit are over-represented: about 2.5% of the library has one in this group of screens. Unless noted, no stated cut-off is given here; in the data, active means inhibition above about 50%; inactive means the rest.

SMILES	SR-BI DiI inh	dFosB act	CDK5 inh	DYRK1A inh	NSD2 HMT inh	SR-BI uptake up
O=C(NNC(=O)c1cc(Cl)ccc1O)c1ccc(NS(=O)(=O)c2cccs2)cc1	119*	-4	-1	7	-7	-119
O=C(CSc1nnc(-c2cccs2)o1)c1ccc(F)cc1	·	·	·	·	0	·
CCOc1ccccc1NC(=O)c1csc(C)c1C	81*	-6	0	-10	-3	-81
O=C(Nn1c(C2CCCCC2)nc2ccccc2c1=O)c1cc(Cl)ccc1[N+](=O)[O-]	-9	1	0	-5	-3	9
O=C(COc1ccc(Br)cc1)Nc1ccc(NC(=O)c2ccccc2)cc1	22	25*	1	-6	-1	-22
CCc1nc2ccc(C(=O)N3CCc4ccccc4C3)cc2nc1CC	·	·	·	·	-1	·
Cc1cc(NC(=O)CSCC(=O)Nc2nc3c(C)cccc3s2)no1	-9	-5	0	-1	0	9
C#CCOCCOCCOCCNc1nc(N2CCN(C(=O)C(Cc3cc4ccccc4[nH]3)n3cc(C(N)C(C)CC)nn3)CC2)nc(N2CCN(C(=O)C(Cc3cc4ccccc4[nH]3)n3cc(C(N)C(C)CC)nn3)CC2)n1 (centres undefined)	-67	?	1	6	·	67*
COc1ccc(OCC(=O)N2CCN(c3nnc(-c4ccc(C)cc4)c4ccccc34)CC2)cc1	77*	-11	0	·	5	-77
Cc1ccc(NC(=O)/C=C/c2ccc(S(=O)(=O)N3CCOCC3)cc2)cc1S(=O)(=O)N(C)C	86*	-22	2	10	-1	-86
CNc1nc(-c2ccc3c(c2)CCN3C(=O)c2cccc(F)c2)cs1	·	-6	2	-1	·	·
Cc1cccc(/C=C/c2onc(C)c2S(=O)(=O)N2CCC(C(=O)NC(C)(C)C)CC2)c1	77*	-10	1	-1	·	-77
NC(=O)C1CCCN(C(=O)c2ccc(-c3cccc(Cl)c3Cl)o2)C1 (centres undefined)	1	-23	-2	27	0	-1
[N-]=[N+]=NC1CC(CO)OC1n1ccc(=O)[nH]c1=O (centres undefined)	-12	-5	-1	-4	3	12
C/C(CCc1oc2c(Br)cc(Br)cc2c1-c1ccc(C)o1)=N\O	78*	-15	-1	·	0	-78
CCCN1C(=O)/C(=C/c2ccc(N3CCCC3)c(C)c2)NC1=S	87*	-7	-3	7	0	-87
COc1cc(NC(=O)c2ccccc2[N+](=O)[O-])ccc1NC(=O)c1cc2ccccc2o1	77*	0	0	3	7	-77
CCOc1cc(C(=O)NCC(=O)N/N=C/c2sccc2C)cc(OCC)c1OCC	-14	1	-1	1	-1	14
O=C(CN1C(=O)NC(CCc2ccccc2)C1=O)Nc1cccc(Br)c1 (centres undefined)	-11	-7	-2	0	2	11
Cc1ccc2nc(C(F)(F)F)c(C#N)c(N)c2c1	11	-5	95*	36	-2	-11
O=C(COC(=O)c1cc([N+](=O)[O-])ccc1N1CCOCC1)Nc1ccccc1OC(F)F	74*	-8	-1	-9	6	-74
CC(C)CC(=O)Nc1ccc(S(=O)(=O)Nc2nccs2)cc1	-65	5	0	-5	-5	65*
O=C1C(O)=C(O)C(=O)c2ccccc21	8	-1	4	38	·	-8
OCC[C@H]1C[C@@H](O)[C@H](O)[C@@]2(CCc3ccccc3CO2)O1	-18	5	-4	-13	·	18
O=C1CN(C(=O)COC(=O)c2cccs2)c2ccccc2N1	-22	0	0	5	1	22
SMILES	SR-BI DiI inh	dFosB act	CDK5 inh	DYRK1A inh	NSD2 HMT inh	SR-BI uptake up
CCCCn1c(N)c(N(CC(C)C)C(=O)c2oc3ccc(Br)cc3c2C)c(=O)[nH]c1=O	34	-11	-1	14	-1	-34
O=C(CN1C(=O)CS/C1=C\c1nc(-c2ccc(Cl)cc2)cs1)Nc1cccnc1Cl	26	-2	-1	-1	2	-26
COc1cccc(/C=N/NC(=O)C(=O)Nc2ccccc2OC(F)(F)C(F)F)c1O	110*	2	-1	4	-2	-110
O=C1CC(=Nc2ccccc2)NN1c1ccccc1	108*	-6	-1	-5	·	-108
CC1(c2cccc(Br)c2)NC(=O)N(CC(=O)Nc2cccnc2Cl)C1=O (centres undefined)	6	1	0	9	-2	-6
COc1ccc(S(=O)(=O)N2CCCCCC2)cc1NS(=O)(=O)c1cc(C(=O)O)cc(C)c1C	-24	1	0	·	-2	24
Cc1ccc(S(=O)(=O)NC2=C(N3CCN(Cc4ccccc4)CC3)C(=O)c3ccccc3C2=O)cc1	27	-4	0	·	40	-27
O=C1CCc2cc(S(=O)(=O)N3CCN(Cc4cccc5c4OCO5)CC3)ccc2N1	·	·	·	·	8	·
COc1cc(NC(=O)c2ccc(C)cc2C)ccc1NC(=O)c1cccs1	84*	-2	0	0	-4	-84
Cc1ccccc1SCC(=O)NNC(=O)c1ccccc1O	79*	-3	0	-7	24	-79
C[C@H]1[C@@H](NCc2cccs2)CC[C@@]23CCCN2C(=O)CCC[C@@H]13	·	·	·	·	4	·
COc1ccc(-c2noc(Cn3cc(S(=O)(=O)N4CCCC4)ccc3=O)n2)cc1	-3	-11	-2	-7	·	3
COc1ccc(/C=N/Nc2nc(Nc3ccccc3)nc(N3CCCCC3)n2)c(OC)c1	89*	?	-2	-9	1	-89
CCC(=O)Nc1ccc(Cl)c(NC(=O)c2ccccc2OC)c1	6	-8	0	0	-3	-6
O=S(=O)(Nc1ccc(Cl)cc1)c1cccc2nsnc12	-17	2	2	-1	0	17
COc1ccccc1OCC(=O)Nc1nc(-c2ccc(S(=O)(=O)N3CCOCC3)cc2)cs1	73*	-3	0	-4	26	-73
CCOC(=O)c1ccc(Nc2nc(=O)c3cccnc3s2)cc1	-5	-7	1	4	1	5
CCOc1cc(NC(=O)C2CC2)c(OCC)cc1NC(=O)c1ccccc1OCC	72*	-6	0	3	0	-72
COc1cccc(CN(C)CC(=O)Nc2cc3oc4ccccc4c3cc2OC)c1	78*	-9	-1	-5	-1	-78
CC1=C(C(=O)OC(C)C)C2(O)C(=O)c3ccccc3C2(O)N1 (centres undefined)	-9	0	0	-4	-1	9
COc1cc(OC)cc(-c2c(C#Cc3ccsc3)c3cc(-c4ccc5cc[nH]c5c4)ccc3n2C)c1	72*	0	3	3	·	-72
Cc1cc(C(=O)NNC(=O)COc2c(C)cc(Br)cc2C)n[nH]1	-13	-5	-2	-4	2	13
